# Experimental data as given in ChEMBL document CHEMBL1148256, “Synthesis of new fluoroquinolones and evaluation of their in vitro activity on Toxoplasma gondii and Plasmodium spp” (Bioorg Med Chem Lett, 2004).
# Columns and labels:
# [1] = system: MRC5; assay: In vitro inhibitory activity on MRC5 fibroblast tissue cultures inoculated with virulent RH strain of Toxoplasma gondii; format: functional, cell-based; details: Homo sapiens
# Method in brief: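 Confluent MRC5 fibroblast monolayers inoculated with 2000 fresh RH tachyzoites; compounds added at various concentrations after 4 h, then 72 h further incubation. Eight uninfected and eight drug-free control wells per plate. Cold-methanol-fixed cultures assayed by ELISA with peroxidase-labelled anti-SAG-1 monoclonal antibody, read at 405 nm against uninfected blank. IC50 from linear regression of OD versus log concentration.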
# [2] = system: Plasmodium falciparum; assay: In vitro inhibitory activity against chloroquine-resistant Plasmodium falciparum NF54-R in blood; format: functional, organism-based
# [3] = system: Plasmodium yoelii yoelii; assay: In vitro inhibitory activity against hepatic stages of Plasmodium yoelii yoelii 265 BY; format: functional, organism-based
Structure (SMILES),IC50 [1],IC50 [2],IC50 [3]
N[C@@H]1[C@H]2CN(c3nc4c(cc3F)c(=O)c(C(=O)O)cn4C3CC3)C[C@@H]12 [TROVAFLOXACIN4],1.68 µM,–,–
COc1c(N2CCNC(C)C2)c(F)cc2c(=O)c(C(=O)O)cn(C3CC3)c12 (stereo not drawn) [GATIFLOXACIN],12.7 µM,29 µM,–
COc1c(N2C[C@@H]3CCCN[C@@H]3C2)c(F)cc2c(=O)c(C(=O)O)cn(C3CC3)c12 [MOXIFLOXACIN],10.9 µM,45 µM,–
N[C@@H]1[C@H]2CN(c3nc4c(cc3F)c(=O)c(C(=O)O)cn4-c3ccc(F)cc3F)C[C@@H]12 [TROVAFLOXACIN],0.96 µM,22 µM,74 µM
